Data reported in the array DNA melting data of Ke et al. (doi:10.1101/2024.01.08.574731).

What was measured:
[1] = folding enthalpy; higher = less favourable; fluorescence melt of hairpins on a sequencing array, two-state fit; settings: sodium 0.088 M
Summary of the method: (§1)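 Cy3 signals were normalised both to pre-quench Cy3 and to control constructs. They came from library hairpins carrying annealed Cy3 and quencher oligos on a sequenced MiSeq flow cell, imaged in 50 mM Na-HEPES pH 8.0, 25 mM NaCl, in 2.5 °C steps up to 60 °C. Bootstrapped two-state fits gave melting temperature and folding enthalpy, and four replicates were combined by inverse variance. Fitted temperatures were then raised by 9.35 °C to match UV melts.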

[2] = melting temperature; fluorescence melt of hairpins on a sequencing array, two-state fit, raised by 9.35 °C to match UV melts; settings: sodium 0.088 M
Summary of the method: as §1

GGCGAGCGAAAGCTGCC (((.(((....))))))
folding enthalpy [1]: -27.6 kcal/mol
Tm [2]: 66.9 °C

GGCGAGGGAAACCTCACC ((.((((....)))).))
folding enthalpy [1]: -31.7 kcal/mol
Tm [2]: 48.5 °C

GGCGAGGGAAACCTCGTC (.(((((....))))).)
folding enthalpy [1]: -36.4 kcal/mol
Tm [2]: 60.8 °C

GGCGATGGAAACATTGCC (((.(((....))).)))
folding enthalpy [1]: -47.2 kcal/mol
Tm [2]: 55.2 °C

GGCGCCGAAAGGCTTGCC ((((((....)))..)))
folding enthalpy [1]: -19.9 kcal/mol
Tm [2]: 53.4 °C

GGCGCCGGAAACAGCGCC (((((.(....).)))))
folding enthalpy [1]: -34.8 kcal/mol
Tm [2]: 65.2 °C

GGCGCTCCGAAAGGAGCC (((..(((....))))))
folding enthalpy [1]: -7.43 kcal/mol
Tm [2]: 47.8 °C

GGCGCTCGAAAGAGGGCC (((.(((....))).)))
folding enthalpy [1]: -39.6 kcal/mol
Tm [2]: 68.4 °C

GGCGCTGGAAACAACGCC ((((.((....)).))))
folding enthalpy [1]: -41 kcal/mol
Tm [2]: 55.2 °C

GGCGCTGGAAACAGCACC ((.((((....)))).))
folding enthalpy [1]: -29.7 kcal/mol
Tm [2]: 54.8 °C

GGCGGCGAAAGCCCGGCC ((((((....)))..)))
folding enthalpy [1]: -17.7 kcal/mol
Tm [2]: 61.5 °C

GGCGGCGAAAGCCGCGCC ((((((....)))..)))
folding enthalpy [1]: -6.34 kcal/mol
Tm [2]: 68 °C

GGCGGCGAAAGCCGGGCC ((((((....)))..)))
folding enthalpy [1]: -10.1 kcal/mol
Tm [2]: 58.1 °C

GGCGGTACGAAAGTAGCC (((..(((....))))))
folding enthalpy [1]: -18.8 kcal/mol
Tm [2]: 50.7 °C

GGCGGTCCGAAAGGAGCC (((..(((....))))))
folding enthalpy [1]: -17.7 kcal/mol
Tm [2]: 46.6 °C

GGCGTAGGAAACCACGCC (((((.(....).)))))
folding enthalpy [1]: -53.2 kcal/mol
Tm [2]: 56.2 °C

GGCGTAGGAAACTATGCC (((.(((....))).)))
folding enthalpy [1]: -41.8 kcal/mol
Tm [2]: 53.5 °C

GGCGTCGAAAGACACGCC ((((((....)))..)))
folding enthalpy [1]: -32 kcal/mol
Tm [2]: 55 °C

GGCGTCGAAAGACGAGCC ((((((....)))..)))
folding enthalpy [1]: -16.7 kcal/mol
Tm [2]: 54 °C

GGCGTCGAAAGACTCGCC ((((((....)))..)))
folding enthalpy [1]: -20.6 kcal/mol
Tm [2]: 50.1 °C

GGCGTCGAAAGACTTGCC ((((((....)))..)))
folding enthalpy [1]: -24.6 kcal/mol
Tm [2]: 48.9 °C

GGCGTCGGAAACGGTGCC (((..((....))..)))
folding enthalpy [1]: -30.6 kcal/mol
Tm [2]: 51.6 °C

GGCGTGCGAAAGCAGCC (((.(((....))))))
folding enthalpy [1]: -26.9 kcal/mol
Tm [2]: 67.8 °C

GGCGTGGGAAACCACGTC (.(((((....))))).)
folding enthalpy [1]: -21.1 kcal/mol
Tm [2]: 62.3 °C

GGCGTGGGAAACTACGCC (((((.(....).)))))
folding enthalpy [1]: -48 kcal/mol
Tm [2]: 61.2 °C

GGCGTGGGAAACTGCGCC ((((..(....)..))))
folding enthalpy [1]: -52.5 kcal/mol
Tm [2]: 55.7 °C

GGCGTTGGAAACAATGCC (((.(((....))).)))
folding enthalpy [1]: -53.7 kcal/mol
Tm [2]: 56.5 °C

GGCTAAGCGAAAGCTGCC (((..(((....))))))
folding enthalpy [1]: -23.7 kcal/mol
Tm [2]: 54.6 °C

GGCTAAGGAAACTTGGCC (((.(((....))).)))
folding enthalpy [1]: -29.6 kcal/mol
Tm [2]: 50.4 °C

GGCTAATCGAAAGATGCC (((..(((....))))))
folding enthalpy [1]: -27.2 kcal/mol
Tm [2]: 45.2 °C

GGCTACCCGAAAGGGGCC (((..(((....))))))
folding enthalpy [1]: -18.9 kcal/mol
Tm [2]: 50.6 °C

GGCTACCGAAAGGTCGCC (((.(((....))).)))
folding enthalpy [1]: -39.2 kcal/mol
Tm [2]: 58.6 °C

GGCTACCGAAAGGTGCC (((.(((....))))))
folding enthalpy [1]: -31.3 kcal/mol
Tm [2]: 61.2 °C

GGCTACGAAAGTATAGCC ((((((....)))..)))
folding enthalpy [1]: -25.1 kcal/mol
Tm [2]: 49.9 °C

GGCTACGAAAGTATTGCC ((((((....)))..)))
folding enthalpy [1]: -20.1 kcal/mol
Tm [2]: 44.1 °C

GGCTACGGAAACACAGCC ((((..(....)..))))
folding enthalpy [1]: -23.6 kcal/mol
Tm [2]: 35.5 °C

GGCTACGGAAACGCAGCC ((((.((....)).))))
folding enthalpy [1]: -53 kcal/mol
Tm [2]: 52.6 °C

GGCTAGAAATAGCC (((((....)))))
folding enthalpy [1]: -24.6 kcal/mol
Tm [2]: 51.5 °C

GGCTAGCCGAAAGGCGCC (((..(((....))))))
folding enthalpy [1]: -15.9 kcal/mol
Tm [2]: 59 °C

GGCTAGCGAAAGCTGCC (((.(((....))))))
folding enthalpy [1]: -22.7 kcal/mol
Tm [2]: 64.3 °C

GGCTAGCGAAAGCTTGCC (((.(((....))).)))
folding enthalpy [1]: -36.3 kcal/mol
Tm [2]: 65.6 °C

GGCTAGGAAACTAGCC ((((((....))))))
folding enthalpy [1]: -34.8 kcal/mol
Tm [2]: 60.4 °C

GGCTAGGGAAACCTAGCC (((((((....)))))))
folding enthalpy [1]: -42.6 kcal/mol
Tm [2]: 67.5 °C

GGCTAGGGAAACCTGGTC (.(.(((....))).).)
folding enthalpy [1]: -30.6 kcal/mol
Tm [2]: 35.5 °C

GGCTAGGGAAACTTGGCC (((.(.(....).).)))
folding enthalpy [1]: -25.9 kcal/mol
Tm [2]: 40.6 °C

GGCTAGTCGAAAGACGCC (((..(((....))))))
folding enthalpy [1]: -19.9 kcal/mol
Tm [2]: 52.3 °C

GGCTATCGAAAGATGCC (((.(((....))))))
folding enthalpy [1]: -25.3 kcal/mol
Tm [2]: 52.8 °C

GGCTATGGAAACATGGCC (((.(((....))).)))
folding enthalpy [1]: -53.7 kcal/mol
Tm [2]: 53.2 °C

GGCTCAGGAAACCAAGCC ((((..(....)..))))
folding enthalpy [1]: -31.6 kcal/mol
Tm [2]: 35.3 °C

GGCTCAGGAAACTGGGTC (.(.(((....))).).)
folding enthalpy [1]: -25.9 kcal/mol
Tm [2]: 38 °C

GGCTCCCCGAAAGGGGCC (((..(((....))))))
folding enthalpy [1]: -12 kcal/mol
Tm [2]: 50.9 °C

GGCTCCCGAAAGGGCGCC (((.(((....))).)))
folding enthalpy [1]: -33.6 kcal/mol
Tm [2]: 62.6 °C

GGCTCCGAAAGGATAGCC ((((((....)))..)))
folding enthalpy [1]: -39.5 kcal/mol
Tm [2]: 52.4 °C

GGCTCCGAAAGGATCGCC ((((((....)))..)))
folding enthalpy [1]: -21.7 kcal/mol
Tm [2]: 47.2 °C

GGCTCCGAAAGGATGGCC ((((((....)))..)))
folding enthalpy [1]: -30.9 kcal/mol
Tm [2]: 52.3 °C

GGCTCCGGAAACAGAGCC (((((.(....).)))))
folding enthalpy [1]: -34 kcal/mol
Tm [2]: 50.5 °C

GGCTCCGGAAACGGAACC ((.((((....)))).))
folding enthalpy [1]: -28.9 kcal/mol
Tm [2]: 51.1 °C

GGCTCGGCGAAAGCCGCC (((..(((....))))))
folding enthalpy [1]: -8.18 kcal/mol
Tm [2]: 43 °C

GGCTCGGGAAACCAAGCC ((((.((....)).))))
folding enthalpy [1]: -35.3 kcal/mol
Tm [2]: 48.8 °C

GGCTCGTCGAAAGACGCC (((..(((....))))))
folding enthalpy [1]: -9.65 kcal/mol
Tm [2]: 42 °C

GGCTCTGGAAACGGAGCC (((((.(....).)))))
folding enthalpy [1]: -47.1 kcal/mol
Tm [2]: 60 °C

GGCTGATCGAAAGATGCC (((..(((....))))))
folding enthalpy [1]: -22.6 kcal/mol
Tm [2]: 43.9 °C

GGCTGCGAAAGCAATGCC ((((((....)))..)))
folding enthalpy [1]: -22 kcal/mol
Tm [2]: 55 °C

GGCTGCGAAAGCACCGCC ((((((....)))..)))
folding enthalpy [1]: -20.7 kcal/mol
Tm [2]: 54.1 °C

GGCTGCGAAAGCAGCGCC ((((((....)))..)))
folding enthalpy [1]: -5.65 kcal/mol
Tm [2]: 68.8 °C

GGCTGCGAAAGCATGGCC ((((((....)))..)))
folding enthalpy [1]: -31.8 kcal/mol
Tm [2]: 54.6 °C

GGCTGCGGAAACACAGCC (((((.(....).)))))
folding enthalpy [1]: -42 kcal/mol
Tm [2]: 56 °C

GGCTGGGCGAAAGCCGCC (((..(((....))))))
folding enthalpy [1]: -19.6 kcal/mol
Tm [2]: 58.4 °C
